Reference: article PMC6598175 (ACS Central Science, 2019)
Blank lines part the entries; values can stand above or below the molecule they belong to.

How the values were obtained:
ASPACDRAFT_127619 = target: T1, ASPACDRAFT_127619 (Aspergillus aculeatus, UniProt A0A1L9WG58); experiment: Competitive ABP labeling by 8 against substrates, recombinant enzyme; type: binding, A. aculeatus
T1 sequence (A0A1L9WG58 23-338): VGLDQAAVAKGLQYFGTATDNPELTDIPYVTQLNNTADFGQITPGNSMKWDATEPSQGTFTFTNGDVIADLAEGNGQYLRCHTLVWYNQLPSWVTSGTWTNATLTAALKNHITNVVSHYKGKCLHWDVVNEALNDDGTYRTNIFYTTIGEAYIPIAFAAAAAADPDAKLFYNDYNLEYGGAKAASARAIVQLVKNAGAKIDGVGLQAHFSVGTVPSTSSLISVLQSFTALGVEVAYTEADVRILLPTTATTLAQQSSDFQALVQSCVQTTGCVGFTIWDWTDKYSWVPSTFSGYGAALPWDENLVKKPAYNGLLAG
In short: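 Labeling of recombinant GH10 xylanase used 100 nM xylobiose Cy5 ABP for 10 min at room temperature, with competing substrates (e.g. polysaccharides) added. Loss of in-gel fluorescence with competitor concentration gave IC50. Assays were also repeated at 20 min, 37 °C, 1 μM ABP. Three or four technical replicates.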

[1] = target: ∼30 kDa band (XlnC, β-xylanase) (Aspergillus niger, UniProt C5J411); experiment: ABP labeling of secretomes and competition by inhibitors; type: binding, A. niger; conditions: xylan-induced secretome preincubated with competitor, then ABP 8
In short: (§1)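 A. niger N402 was grown in minimal medium with 50 mM (0.75% w/v) xylose or 1% w/v beechwood xylan as sole carbon source. Secretomes were sampled at days 1–9, brought to pH 4.5 with phosphate/citrate buffer and labeled unconcentrated with Cy5 ABPs. In competition runs, secretome was preincubated with competitor (e.g. 100 μM aziridine) before ABP. Bands were read by SDS-PAGE fluorescence scan.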

[2] = target: T2, ∼130 kDa band (XlnD, β-xylosidase) (Aspergillus niger, UniProt O00089); experiment: as above; type: binding, A. niger
T2 sequence (O00089 27-804): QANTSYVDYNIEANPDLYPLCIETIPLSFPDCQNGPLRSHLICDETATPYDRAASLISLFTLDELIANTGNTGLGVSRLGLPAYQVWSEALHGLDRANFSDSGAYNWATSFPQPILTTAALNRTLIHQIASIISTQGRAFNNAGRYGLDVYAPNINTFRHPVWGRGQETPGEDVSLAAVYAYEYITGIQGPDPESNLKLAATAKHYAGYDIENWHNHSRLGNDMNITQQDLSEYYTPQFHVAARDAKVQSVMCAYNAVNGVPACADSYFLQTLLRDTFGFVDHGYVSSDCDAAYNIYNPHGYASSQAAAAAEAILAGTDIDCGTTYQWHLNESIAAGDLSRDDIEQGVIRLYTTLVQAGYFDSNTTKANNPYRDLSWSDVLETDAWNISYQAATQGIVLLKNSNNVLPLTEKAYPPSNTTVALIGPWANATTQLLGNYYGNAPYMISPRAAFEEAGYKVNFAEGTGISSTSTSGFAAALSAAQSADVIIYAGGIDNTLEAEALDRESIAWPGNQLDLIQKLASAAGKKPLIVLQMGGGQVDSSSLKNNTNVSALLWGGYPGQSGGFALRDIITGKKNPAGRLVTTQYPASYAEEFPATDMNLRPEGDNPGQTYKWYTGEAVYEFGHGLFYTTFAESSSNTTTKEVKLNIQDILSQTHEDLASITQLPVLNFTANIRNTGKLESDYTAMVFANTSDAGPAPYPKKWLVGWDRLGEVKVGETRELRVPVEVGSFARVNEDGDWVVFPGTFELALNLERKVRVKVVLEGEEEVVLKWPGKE
In short: as §1

IC50 (ASPACDRAFT_127619): 204 µM
Compound: Cc1cc(=O)oc2cc(O[C@@H]3OC[C@@H](O[C@@H]4OC[C@@H](O)[C@H](O)[C@H]4O)[C@H](O)[C@H]3O)ccc12 [4MU-β-D-xylobioside]

competition of ∼30 kDa band labeling by 8 [1]: No labeling inhibition
competition of ∼130 kDa band labeling by 8 ([2]; xylan-induced secretome preincubated with competitor, then ABP 8): No labeling inhibition
Compound: OC[C@@H]1[C@@H](O)[C@H](O)[C@@H](O)[C@@H]2O[C@H]12 [Compound 22, cyclophellitol]

Compound: OC[C@@H]1[C@@H](O)[C@H](O)[C@@H](O)[C@@H]2N[C@H]12 [Compound 23, cyclophellitol aziridine]
competition of ∼130 kDa band labeling by 8 ([2]; preincubation with 100 μM competitor): some loss of intensity
